This is an account of results in ChEMBL document CHEMBL4043093, “2-Oxo-3, 4-dihydropyrimido[4, 5-d]pyrimidinyl derivatives as new irreversible pan fibroblast growth factor receptor (FGFR) inhibitors” (Eur J Med Chem, 2017).

For experiment [1], the system named is Epidermal growth factor receptor (Homo sapiens), P00533 [L858R,T790M]. The experiment can be described thus: Inhibition of human partial length EGFR L858R/T790M double mutant (R669 to V1011 residues) expressed in HEK293 cells assessed as residual activity at 1000 nM after 30 mins by Kinomescan method relative to control. The format is cell-based. The essentials:
(§1)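 KINOMEscan binding panel of 456 kinases, with the test compound at a single concentration of 1 µM. Read-out is Percent Control.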

In experiment [2] the target is Homeodomain-interacting protein kinase 1 (Homo sapiens) (UniProt Q86Z02). The experiment can be described thus: Inhibition of wild-type human partial length HIPK1 (M146 to I555 residues) expressed in HEK293 cells assessed as residual activity at 1000 nM after 30 mins by Kinomescan method relative to control. The format is cell-based.
The target in experiment [3] is Atypical kinase COQ8A, mitochondrial (Homo sapiens) (UniProt Q8NI60). Briefly: Inhibition of wild-type human […] ADCK3 (M280 to Q647 residues) expressed in Escherichia coli BL21 assessed as residual activity at 1000 nM after 30 mins by Kinomescan method relative to control. The essentials: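 Single-point screen at a fixed 1 µM, run within a 456-kinase DiscoveRx KINOMEscan panel. Each kinase's read-out is Percent Control, i.e. signal relative to a control without compound. Hits were scored by a Percent Control < 35 cut-off, and an S(35) selectivity score was calculated across the non-mutant kinases.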

In experiment [4] the test system is Receptor-type tyrosine-protein kinase FLT3 (Homo sapiens), P36888 [R834Q]. Briefly: Inhibition of human partial length FLT3 R834Q mutant (V592 to Y969 residues) expressed in HEK293 cells assessed as residual activity at 1000 nM after 30 mins by Kinomescan method relative to control. The class given is cell-based. In outline: as §1
For experiment [5], the target named is Citron Rho-interacting kinase (Homo sapiens) (UniProt O14578). The experiment can be described thus: Inhibition of wild-type human partial length CIT (M68 to E432 residues) expressed in Escherichia coli BL21 assessed as residual activity at 1000 nM after 30 mins by Kinomescan method relative to control.
Experiment [6] concerns the target Serine/threonine-protein kinase PAK 3 (Homo sapiens) (UniProt O75914). The experiment can be described thus: Inhibition of wild-type human full length PAK3 (M1 to R544 residues) expressed in Escherichia coli BL21 assessed as residual activity at 1000 nM after 30 mins by Kinomescan method relative to control. The essentials:
(§2)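 Single-concentration screen at 1 µM across a 456-kinase KINOMEscan panel. The read-out is Percent Control for each kinase.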

The target of experiment [7] is Serine/threonine-protein kinase Chk2 (Homo sapiens) (UniProt O96017). The experiment can be described thus: Inhibition of wild-type human partial length CHEK2 (S253 to E574 residues) expressed in Escherichia coli BL21 assessed as residual activity at 1000 nM after 30 mins by Kinomescan method relative to control.
Experiment [8] concerns the target Mitogen-activated protein kinase 12 (Homo sapiens) (UniProt P53778). The experiment can be described thus: Inhibition of wild-type human full length p38-gamma (M1 to L367 residues) expressed in HEK293 cells assessed as residual activity at 1000 nM after 30 mins by Kinomescan method relative to control. The format is cell-based.
For experiment [9], the target named is Serine/threonine-protein kinase WNK4 (Homo sapiens) (UniProt Q96J92). The experiment can be described thus: Inhibition of wild-type human partial length WNK4 (A31 to D461 residues) expressed in HEK293 cells assessed as residual activity at 1000 nM after 30 mins by Kinomescan method relative to control. The class given is cell-based.
Experiment [10] addresses Tyrosine-protein kinase Tec (Homo sapiens) (UniProt P42680). The experiment can be described thus: Inhibition of wild-type human partial length TEC (L341 to D620 residues) expressed in Escherichia coli BL21 assessed as residual activity at 1000 nM after 30 mins by Kinomescan method relative to control.
The subject of experiment [11] is Receptor-type tyrosine-protein kinase FLT3 (Homo sapiens), P36888 [D835Y]. The experiment can be described thus: Inhibition of human partial length FLT3 D835Y mutant (Q580 to Y969 residues) expressed in Escherichia coli BL21 assessed as residual activity at 1000 nM after 30 mins by Kinomescan method relative to control. In outline: as §1
Experiment [12] relates to Tyrosine-protein kinase ABL1 (Homo sapiens), P00519 [F317L]. Briefly: Inhibition of human non-phosphorylated ABL1 F317L mutant (S229 to K512 residues) expressed in HEK293 cells assessed as residual activity at 1000 nM after 30 mins by Kinomescan method relative to control. The format is cell-based. In outline:
as §1

The target in experiment [13] is Serine/threonine-protein kinase Nek4 (Homo sapiens) (UniProt P51957). Briefly: Inhibition of wild-type human full length NEK4 (M1 to F841 residues) expressed in HEK293 cells assessed as residual activity at 1000 nM after 30 mins by Kinomescan method relative to control. The class given is cell-based. In outline:
as §2

For experiment [14], the target named is Serine/threonine-protein kinase RIO2 (Homo sapiens) (UniProt Q9BVS4). Briefly: Inhibition of wild-type human partial length RIOK2 (M1 to D313 residues) expressed in HEK293 cells assessed as residual activity at 1000 nM after 30 mins by Kinomescan method relative to control. The class given is cell-based.
Experiment [15] deals with Ephrin type-A receptor 2 (Homo sapiens) (UniProt P29317). The experiment can be described thus: Inhibition of wild-type human partial length EPHA2 (T593 to V891 residues) expressed in Escherichia coli BL21 assessed as residual activity at 1000 nM after 30 mins by Kinomescan method relative to control.
For experiment [16], the target named is Serine/threonine-protein kinase STK11 (Homo sapiens) (UniProt Q15831). The experiment can be described thus: Inhibition of wild-type human full length LKB1 (M1 to Q433 residues) expressed in Escherichia coli BL21 assessed as residual activity at 1000 nM after 30 mins by Kinomescan method relative to control. In outline:
as §2

The target in experiment [17] is Serine/threonine-protein kinase 4 (Homo sapiens) (UniProt Q13043). Briefly: Inhibition of wild-type human full length MST1 (M1 to F487 residues) expressed in Escherichia coli BL21 assessed as residual activity at 1000 nM after 30 mins by Kinomescan method relative to control. In outline:
as §2

Experiment [18] addresses Vascular endothelial growth factor receptor 1 (Homo sapiens) (UniProt P17948). The experiment can be described thus: Inhibition of wild-type human partial length FLT1 (R781 to F1239 residues) expressed in Escherichia coli BL21 assessed as residual activity at 1000 nM after 30 mins by Kinomescan method relative to control.
Experiment [19] deals with Serine/threonine-protein kinase 10 (Homo sapiens) (UniProt O94804). Briefly: Inhibition of wild-type human partial length LOK (E16 to V314 residues) expressed in Escherichia coli BL21 assessed as residual activity at 1000 nM after 30 mins by Kinomescan method relative to control.
The target in experiment [20] is Protein-tyrosine kinase 2-beta (Homo sapiens) (UniProt Q14289). Briefly: Inhibition of wild-type human full length PYK2 (M1 to E967 residues) expressed in Escherichia coli BL21 assessed as residual activity at 1000 nM after 30 mins by Kinomescan method relative to control. The essentials:
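Single-concentration screen at 1 µM against a 456-kinase panel (KINOMEscan). Read-out is Percent Control for each kinase. Across the 403 non-mutant kinases, an S(35) selectivity score was derived as the fraction of kinases with Percent Control < 35.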

Sequence of Serine/threonine-protein kinase Chk2 (Homo sapiens) (O96017 whole entry, the tested form may be a part): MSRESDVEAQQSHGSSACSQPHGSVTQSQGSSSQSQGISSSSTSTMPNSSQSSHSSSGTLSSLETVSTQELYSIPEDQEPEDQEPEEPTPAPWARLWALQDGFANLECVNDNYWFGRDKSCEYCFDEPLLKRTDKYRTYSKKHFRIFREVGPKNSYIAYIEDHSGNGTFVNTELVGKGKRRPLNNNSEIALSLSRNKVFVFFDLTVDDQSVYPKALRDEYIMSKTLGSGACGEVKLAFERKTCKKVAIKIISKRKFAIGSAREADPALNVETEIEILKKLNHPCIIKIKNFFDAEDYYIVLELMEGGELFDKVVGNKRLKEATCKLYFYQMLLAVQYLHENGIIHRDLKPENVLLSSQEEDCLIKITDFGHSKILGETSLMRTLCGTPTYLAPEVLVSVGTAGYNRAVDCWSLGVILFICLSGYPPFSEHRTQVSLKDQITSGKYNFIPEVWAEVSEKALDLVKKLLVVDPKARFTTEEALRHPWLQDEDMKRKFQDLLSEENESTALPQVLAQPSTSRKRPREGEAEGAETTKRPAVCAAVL
Sequence of Serine/threonine-protein kinase Nek4 (Homo sapiens) (P51957 whole entry, looked up, the tested form may be a part): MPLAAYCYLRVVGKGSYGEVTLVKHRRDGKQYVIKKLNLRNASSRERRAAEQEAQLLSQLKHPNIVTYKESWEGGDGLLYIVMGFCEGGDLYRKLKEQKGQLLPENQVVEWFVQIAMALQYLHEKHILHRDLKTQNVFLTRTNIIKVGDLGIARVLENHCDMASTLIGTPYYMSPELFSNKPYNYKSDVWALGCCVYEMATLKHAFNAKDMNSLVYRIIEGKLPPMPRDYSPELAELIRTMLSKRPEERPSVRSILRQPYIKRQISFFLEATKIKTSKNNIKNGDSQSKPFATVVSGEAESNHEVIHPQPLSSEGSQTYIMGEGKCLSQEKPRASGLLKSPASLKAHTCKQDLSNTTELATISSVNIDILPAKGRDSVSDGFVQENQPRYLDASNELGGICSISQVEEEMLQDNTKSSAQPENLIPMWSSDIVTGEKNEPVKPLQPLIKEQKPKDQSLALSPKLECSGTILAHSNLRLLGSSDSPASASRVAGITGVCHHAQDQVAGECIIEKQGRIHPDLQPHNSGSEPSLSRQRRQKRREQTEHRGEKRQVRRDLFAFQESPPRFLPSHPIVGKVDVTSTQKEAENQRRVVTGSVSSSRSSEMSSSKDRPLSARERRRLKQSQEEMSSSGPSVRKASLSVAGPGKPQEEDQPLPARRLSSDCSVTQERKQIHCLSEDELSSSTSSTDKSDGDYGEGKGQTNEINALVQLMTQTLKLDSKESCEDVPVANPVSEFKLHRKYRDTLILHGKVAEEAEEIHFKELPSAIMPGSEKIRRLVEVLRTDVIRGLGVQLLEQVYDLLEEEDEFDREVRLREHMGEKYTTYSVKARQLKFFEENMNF
Sequence of Serine/threonine-protein kinase STK11 (Homo sapiens) (Q15831 whole entry, the tested form may be a part): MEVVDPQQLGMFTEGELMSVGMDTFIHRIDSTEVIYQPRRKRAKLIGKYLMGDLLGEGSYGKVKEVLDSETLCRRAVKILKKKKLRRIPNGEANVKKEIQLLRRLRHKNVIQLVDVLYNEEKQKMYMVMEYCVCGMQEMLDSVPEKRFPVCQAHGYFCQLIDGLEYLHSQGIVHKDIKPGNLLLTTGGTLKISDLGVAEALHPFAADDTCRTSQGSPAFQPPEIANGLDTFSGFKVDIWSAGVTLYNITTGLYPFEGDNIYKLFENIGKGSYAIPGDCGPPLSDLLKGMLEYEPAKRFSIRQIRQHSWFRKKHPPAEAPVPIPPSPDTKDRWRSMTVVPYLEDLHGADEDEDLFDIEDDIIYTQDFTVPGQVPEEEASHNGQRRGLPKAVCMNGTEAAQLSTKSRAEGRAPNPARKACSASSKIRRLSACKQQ
Sequence of Homeodomain-interacting protein kinase 1 (Homo sapiens) (Q86Z02 whole entry, looked up, the tested form may be a part): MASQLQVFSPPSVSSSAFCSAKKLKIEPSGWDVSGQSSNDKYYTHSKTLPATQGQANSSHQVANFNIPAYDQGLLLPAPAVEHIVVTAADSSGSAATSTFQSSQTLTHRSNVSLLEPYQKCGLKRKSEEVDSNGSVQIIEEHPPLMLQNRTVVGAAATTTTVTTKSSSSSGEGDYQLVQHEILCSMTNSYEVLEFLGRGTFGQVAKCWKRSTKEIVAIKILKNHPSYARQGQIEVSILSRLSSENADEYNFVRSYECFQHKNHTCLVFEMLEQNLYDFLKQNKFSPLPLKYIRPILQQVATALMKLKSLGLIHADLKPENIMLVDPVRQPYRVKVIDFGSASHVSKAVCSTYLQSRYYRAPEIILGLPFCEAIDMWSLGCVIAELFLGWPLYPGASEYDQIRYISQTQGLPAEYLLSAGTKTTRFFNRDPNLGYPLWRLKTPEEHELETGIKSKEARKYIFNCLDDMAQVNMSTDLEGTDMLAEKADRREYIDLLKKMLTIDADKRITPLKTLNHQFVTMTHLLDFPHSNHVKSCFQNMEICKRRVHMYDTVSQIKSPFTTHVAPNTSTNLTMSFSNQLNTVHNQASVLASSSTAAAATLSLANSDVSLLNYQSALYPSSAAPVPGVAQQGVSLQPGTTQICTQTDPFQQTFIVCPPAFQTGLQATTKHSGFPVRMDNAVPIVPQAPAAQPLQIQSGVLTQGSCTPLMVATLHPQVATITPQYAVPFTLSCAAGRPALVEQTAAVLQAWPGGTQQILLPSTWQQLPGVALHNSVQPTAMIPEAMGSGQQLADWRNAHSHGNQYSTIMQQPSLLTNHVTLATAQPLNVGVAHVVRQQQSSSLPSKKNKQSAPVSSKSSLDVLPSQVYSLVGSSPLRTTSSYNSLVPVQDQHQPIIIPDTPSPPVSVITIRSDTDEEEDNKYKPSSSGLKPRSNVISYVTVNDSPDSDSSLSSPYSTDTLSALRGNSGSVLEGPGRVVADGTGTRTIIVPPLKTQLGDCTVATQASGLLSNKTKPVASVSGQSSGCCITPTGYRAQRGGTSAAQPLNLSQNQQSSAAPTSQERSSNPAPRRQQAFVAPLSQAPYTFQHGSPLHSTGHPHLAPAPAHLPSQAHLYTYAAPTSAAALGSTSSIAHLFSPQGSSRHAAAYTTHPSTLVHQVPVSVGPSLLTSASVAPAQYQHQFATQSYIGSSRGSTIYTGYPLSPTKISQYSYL
Sequence of Atypical kinase COQ8A, mitochondrial (Homo sapiens) (Q8NI60 163-647 limits assumed): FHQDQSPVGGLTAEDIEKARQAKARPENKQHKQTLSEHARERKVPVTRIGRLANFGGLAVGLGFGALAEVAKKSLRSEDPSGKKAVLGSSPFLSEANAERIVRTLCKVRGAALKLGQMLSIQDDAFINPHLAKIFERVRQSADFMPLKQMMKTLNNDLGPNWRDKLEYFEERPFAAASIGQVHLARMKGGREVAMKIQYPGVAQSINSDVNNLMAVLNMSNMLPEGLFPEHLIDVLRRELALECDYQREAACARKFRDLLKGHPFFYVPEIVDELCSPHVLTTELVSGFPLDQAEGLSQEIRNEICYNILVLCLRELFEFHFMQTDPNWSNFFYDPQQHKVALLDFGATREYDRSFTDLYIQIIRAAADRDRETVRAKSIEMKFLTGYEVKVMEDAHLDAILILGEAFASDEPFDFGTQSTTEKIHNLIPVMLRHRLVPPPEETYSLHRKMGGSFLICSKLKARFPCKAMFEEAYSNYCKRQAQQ
Sequence of Tyrosine-protein kinase ABL1 (Homo sapiens), P00519 [F317L] (P00519 whole entry F317L, the tested form may be a part): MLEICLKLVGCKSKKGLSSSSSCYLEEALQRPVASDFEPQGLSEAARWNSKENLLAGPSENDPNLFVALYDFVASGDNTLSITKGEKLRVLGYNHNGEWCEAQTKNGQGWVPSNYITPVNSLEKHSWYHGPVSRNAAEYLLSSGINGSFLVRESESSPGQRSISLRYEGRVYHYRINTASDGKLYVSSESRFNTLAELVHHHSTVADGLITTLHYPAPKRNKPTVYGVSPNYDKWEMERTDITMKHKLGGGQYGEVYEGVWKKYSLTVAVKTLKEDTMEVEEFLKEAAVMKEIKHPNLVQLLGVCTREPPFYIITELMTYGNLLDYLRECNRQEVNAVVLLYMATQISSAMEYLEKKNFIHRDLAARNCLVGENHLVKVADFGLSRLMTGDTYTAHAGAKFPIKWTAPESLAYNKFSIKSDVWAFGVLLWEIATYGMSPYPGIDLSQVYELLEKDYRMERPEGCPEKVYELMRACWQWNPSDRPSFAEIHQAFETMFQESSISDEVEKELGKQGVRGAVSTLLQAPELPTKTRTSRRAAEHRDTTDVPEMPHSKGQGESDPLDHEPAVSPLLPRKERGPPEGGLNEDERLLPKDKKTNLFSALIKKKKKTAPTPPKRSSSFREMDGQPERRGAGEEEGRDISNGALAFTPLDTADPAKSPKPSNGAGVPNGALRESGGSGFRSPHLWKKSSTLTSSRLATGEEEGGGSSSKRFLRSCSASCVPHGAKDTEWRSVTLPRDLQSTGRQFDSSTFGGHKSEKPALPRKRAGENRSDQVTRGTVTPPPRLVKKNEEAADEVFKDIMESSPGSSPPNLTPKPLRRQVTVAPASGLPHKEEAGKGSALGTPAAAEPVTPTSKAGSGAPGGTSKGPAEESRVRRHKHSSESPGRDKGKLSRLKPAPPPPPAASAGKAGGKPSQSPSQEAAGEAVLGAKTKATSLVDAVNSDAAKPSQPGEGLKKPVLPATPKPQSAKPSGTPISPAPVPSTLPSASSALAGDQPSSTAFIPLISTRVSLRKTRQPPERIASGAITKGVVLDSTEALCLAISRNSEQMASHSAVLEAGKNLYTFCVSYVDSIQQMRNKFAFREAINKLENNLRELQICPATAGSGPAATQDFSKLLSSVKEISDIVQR
Sequence of Mitogen-activated protein kinase 12 (Homo sapiens) (P53778 whole entry, the tested form may be a part): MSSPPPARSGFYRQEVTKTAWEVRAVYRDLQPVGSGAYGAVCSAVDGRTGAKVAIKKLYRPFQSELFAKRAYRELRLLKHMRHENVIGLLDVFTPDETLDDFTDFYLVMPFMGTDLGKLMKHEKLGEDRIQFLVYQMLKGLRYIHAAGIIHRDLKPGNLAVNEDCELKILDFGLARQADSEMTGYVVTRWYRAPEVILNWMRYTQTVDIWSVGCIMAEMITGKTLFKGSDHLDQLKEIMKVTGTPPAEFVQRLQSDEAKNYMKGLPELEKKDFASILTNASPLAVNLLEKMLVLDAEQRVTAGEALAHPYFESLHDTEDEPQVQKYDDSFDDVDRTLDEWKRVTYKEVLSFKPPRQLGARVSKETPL

For `COc1cc(OC)c(Cl)c(N2Cc3cnc(Nc4ccc(F)cc4)nc3N(C3CCN(C(=O)/C=C/CN(C)C)CC3)C2=O)c1Cl`, the Activity in experiment [1] stood at 94%; in [2], 100%; in [3] it was 100%; in experiment [4], 96%; in experiment [5] it was 99%; in experiment [6], 99%. Moreover, the Activity in experiment [7] was determined as 100%; in experiment [8] it was 89%; in experiment [9], 100%; in experiment [10] it was 100%; in [11], 83%; in [12] it was 96%. In addition, the Activity worked out at 100% in [13]; 100% in experiment [14]; 100% in experiment [15]; 100% in experiment [16]; 81% in experiment [17]; 5.6% in experiment [18]. Further, the Activity in [19] was found to be 34%; in experiment [20], 91%.
